Test results: ChEMBL document CHEMBL3797120, “Identification of 1,2,3-triazole derivatives that protect pancreatic β cells against endoplasmic reticulum stress-mediated dysfunction and death through the inhibition of C/EBP-homologous protein expression” (Bioorg Med Chem, 2016)
Calls of active or inactive are those of the source. No cut-off for these calls is given here.

Assays:
[1] = test system: INS1; experiment: Cytoprotective activity in endoplasmic reticulum stressed rat INS-1 cells assessed as rescue from tunicamycin-mediated reduction in cell survival after 72 hrs by CellTiter-Glo assay; settings: INS1, 72 h
[2] = test system: INS1; experiment: Cytoprotective activity in endoplasmic reticulum stressed rat INS-1 cells assessed as rescue from tunicamycin-mediated reduction in cell viability at 10 uM after 72 hrs by CellTiter-Glo assay relative to control; assay type: functional
Summary of the method: (§1)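 INS-1 cells seeded at 3 × 10³/well and exposed for 72 h to Tm 0.1 μg/ml plus compound. Viability measured as ATP by CellTiter-Glo. Tm alone was set to 0% and DMSO without Tm to 100% rescue. Values are the mean of three experiments. EC50 was derived for survival.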

[3] = test system: HEK293; experiment: Inhibition of endoplasmic reticulum stress-mediated upregulation of CHOP gene expression in tunicamycin-treated HEK293 cells after 24 hrs by bright-glo luciferase reporter gene assay; assay type: functional, cell-based; settings: Homo sapiens, HEK293, 24 h
Summary of the method: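 HEK293 cells stably carrying a CHOP promoter-luciferase reporter were seeded at 7 × 10³/well and incubated 16 h. Compound at indicated concentrations and Tm 1 μg/mL were added, and luciferase read by Bright-Glo 24 h later. IC50 determined for CHOP-Luc inhibition.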

[4] = test system: INS1; experiment: Cytoprotective activity in endoplasmic reticulum stressed rat INS-1 cells assessed as rescue from tunicamycin-mediated reduction in cell viability at 20 uM after 72 hrs by CellTiter-Glo assay relative to control; assay type: functional; summary of the method: as §1
[5] = Inhibition of endoplasmic reticulum stress-mediated upregulation of CHOP mRNA expression in tunicamycin-treated rat INS-1 cells at 5 to 20 uM after 8 hrs by qRT-PCR method; assay type: functional, cell-based; settings: INS1
Summary of the method: (§2)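 INS-1 cells seeded at 4 × 10⁵/well and treated with Tm 0.1 μg/ml plus compound, either for 8 h at indicated concentrations or for indicated times at 10 μM. CHOP mRNA was measured by qRT-PCR with rat primers, normalized to rat cyclophilin A, and reported as fold change.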

[6] = test system: INS1; experiment: Cytoprotective activity in endoplasmic reticulum stressed rat INS-1 cells assessed as rescue from tunicamycin-mediated reduction in cell viability at 40 uM after 72 hrs by CellTiter-Glo assay relative to control; assay type: functional; summary of the method: as §1
[7] = Inhibition of endoplasmic reticulum stress-mediated upregulation of CHOP mRNA expression in tunicamycin-treated rat INS-1 cells at 10 uM after 2 to 8 hrs by qRT-PCR method; assay type: functional, cell-based; settings: INS1; summary of the method: as §2
[8] = test system: HEK293; experiment: Inhibition of endoplasmic reticulum stress-mediated upregulation of CHOP mRNA expression in tunicamycin-treated HEK293 cells after 2 to 8 hrs by qRT-PCR method; assay type: functional, cell-based; settings: Homo sapiens
Summary of the method: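 HEK293 cells seeded at 4 × 10⁵/well and treated with Tm 1 μg/ml plus 20 μM compound or DMSO for the indicated times. CHOP mRNA was measured by qRT-PCR (2 μg RNA reverse transcribed), normalized to human cyclophilin A, and reported as fold change. Means ± SD of triplicates.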

[9] = test system: INS1; experiment: Cytoprotective activity in endoplasmic reticulum stressed rat INS-1 cells assessed as rescue from tunicamycin-mediated reduction in cell viability at 5 uM after 72 hrs by CellTiter-Glo assay relative to control; assay type: functional; summary of the method: as §1
[10] = Inhibition of endoplasmic reticulum stress-mediated upregulation of CHOP mRNA expression in tunicamycin-treated rat INS-1 cells at 20 uM after 2 to 8 hrs by qRT-PCR method; assay type: functional, cell-based; settings: INS1

SMILES | EC50 [1] | %max [2] | also measured
CCc1ccc(-n2nnc(C(=O)Nc3cccc(Cl)c3C)c2C)cc1 | 7.8 µM | 88% | 
Cc1c(C(=O)Nc2ccccc2)nnn1-c1ccccc1 | 9.5 µM |  | IC50 [3]: 1.5 µM; %max [4]: 12%
CCc1ccc(-n2nnc(C(=O)Nc3ccccc3CC)c2C)cc1 | 4.2 µM | 91% | 
COc1ccc(-n2nnc(C(=O)Nc3cccc(Cl)c3C)c2C)cc1 | 5.2 µM |  | %max [4]: 81%
Cc1ccc(-n2nnc(C(=O)Nc3cccc(Cl)c3C)c2C)c(C)c1 | 2.5 µM | 92% | 
CCc1ccc(-n2nnc(C(=O)Nc3ccc(F)cc3)c2C)cc1 | 2.7 µM | 82% | 
CCc1ccc(-n2nnc(C(=O)Nc3ccc(C(=O)O)cc3)c2C)cc1 |  | 0% | inhibition [5]: inactive
CCOc1ccccc1-n1nnc(C(=O)Nc2c(C)cccc2CC)c1C |  |  | %max [6]: 50%
CCc1ccc(-n2nnc(C(=O)Nc3cc(C)ccc3C)c2C)cc1 | 1.6 µM | 90% | inhibition [7]: Active
CCc1cccc(C)c1NC(=O)c1nnn(-c2ccccc2OC)c1C | 1 µM |  | %max [4]: 38%
Cc1cccc(C)c1NC(=O)c1nnn(-c2ccccc2F)c1C | 1.4 µM |  | %max [6]: 23%
CCOc1ccccc1-n1nnc(C(=O)Nc2cccc(Cl)c2C)c1C | 8.7 µM |  | %max [4]: 52%
CCc1cccc(C)c1NC(=O)c1nnn(-c2ccc(OC)cc2)c1C |  |  | %max [4]: 39%
Cc1ccc(-n2nnc(C(=O)Nc3ccccc3C)c2C)cc1C | 3.1 µM | 56% | 
Cc1ccccc1NC(=O)c1nnn(-c2ccccc2F)c1C | 8 µM |  | %max [6]: 40%
Cc1cccc(NC(=O)c2nnn(-c3ccc(C(C)C)cc3)c2C)c1 | 3.2 µM | 35% | 
CCc1cccc(C)c1NC(=O)c1nnn(-c2ccccc2Cl)c1C | 2.5 µM |  | %max [6]: 55%
COc1ccccc1-n1nnc(C(=O)Nc2c(C)cccc2C)c1C | 0.6 µM | 28% | 
CCc1ccc(-n2nnc(C(=O)Nc3ccc(NC(C)=O)cc3)c2C)cc1 |  | 15% | 
CCc1cccc(C)c1NC(=O)c1nnn(-c2ccc(Cl)cc2)c1C |  |  | %max [6]: 66%
Cc1c(C(=O)Nc2cccc(F)c2)nnn1-c1ccc(C(C)C)cc1 | 1.3 µM |  | IC50 [3]: 0.013 µM; inhibition [8]: Active; %max [9]: 33%
Cc1cccc(C)c1NC(=O)c1nnn(-c2ccccc2Cl)c1C | 9.1 µM |  | %max [6]: 44%
CCc1cccc(C)c1NC(=O)c1nnn(-c2ccc(F)cc2)c1C |  |  | %max [4]: 28%
Cc1cccc(C)c1NC(=O)c1nnn(-c2ccc(Cl)cc2)c1C | 5.2 µM |  | %max [6]: 57%

SMILES | EC50 [1] | %max [2] | also measured
CCc1ccc(-n2nnc(C(=O)Nc3ccccc3C)c2C)cc1 | 3.2 µM | 62% | 
Cc1c(C(=O)Nc2ccccc2F)nnn1-c1ccc(C(C)C)cc1 | 2.1 µM |  | IC50 [3]: 0.035 µM; %max [9]: 29%
CCc1ccc(-n2nnc(C(=O)Nc3ccc(C(=O)OC)cc3)c2C)cc1 |  | 14% | inhibition [5]: inactive
Cc1c(Cl)cccc1NC(=O)c1nnn(-c2ccccc2F)c1C | 6.5 µM |  | %max [4]: 92%
CCc1cccc(C)c1NC(=O)c1nnn(-c2ccccc2)c1C | 5.8 µM |  | %max [6]: 36%
CCc1ccc(-n2nnc(C(=O)Nc3ccc(Cl)cc3Cl)c2C)cc1 |  | 12% | 
CCc1cccc(C)c1NC(=O)c1nnn(-c2ccc(C)cc2)c1C |  |  | %max [6]: 82%
Cc1cccc(C)c1NC(=O)c1nnn(-c2cccc(Cl)c2C)c1C | 9 µM |  | %max [6]: 88%
CCc1ccc(-n2nnc(C(=O)Nc3ccccc3Cl)c2C)cc1 | 0.6 µM |  | %max [9]: 19%
Cc1c(C(=O)Nc2ccccc2)nnn1-c1ccccc1F | 23 µM |  | IC50 [3]: 1.1 µM; %max [6]: 31%
Cc1c(Cl)cccc1NC(=O)c1nnn(-c2ccccc2Cl)c1C | 3.1 µM |  | %max [4]: 94%; inhibition [10]: Active
CCc1ccc(-n2nnc(C(=O)Nc3cccc(OC)c3)c2C)cc1 | 3.7 µM | 31% | 
Cc1c(C(=O)Nc2ccc(F)cc2)nnn1-c1ccc(C(C)C)cc1 | 3.5 µM | 29% | 
CCCCc1ccc(-n2nnc(C(=O)Nc3ccccc3F)c2C)cc1 | 3.5 µM | 30% | 
CCc1ccc(-n2nnc(C(=O)Nc3c(C)cccc3C)c2C)cc1 | 4.6 µM |  | %max [4]: 80%
Cc1ccc(-n2nnc(C(=O)Nc3c(C)cccc3C)c2C)cc1 | 1.7 µM |  | %max [4]: 73%
Cc1c(Cl)cccc1NC(=O)c1nnn(-c2ccc(F)cc2)c1C | 8.4 µM |  | %max [4]: 87%
CCc1ccc(-n2nnc(C(=O)Nc3ccc(C)cc3)c2C)cc1 |  | 18% | 
CCc1ccc(-n2nnc(C(=O)Nc3ccc(OC)cc3)c2C)cc1 |  |  | %max [9]: 21%
Cc1ccc(-n2nnc(C(=O)Nc3cccc(Cl)c3C)c2C)cc1 | 2.8 µM | 56% | 
Cc1ccccc1NC(=O)c1nnn(-c2ccc(C(C)C)cc2)c1C | 2.6 µM | 54% | 
CCc1ccc(-n2nnc(C(=O)Nc3cccc(C)c3)c2C)cc1 | 2.1 µM |  | %max [9]: 72%
CCc1cccc(C)c1NC(=O)c1nnn(-c2cccc(Cl)c2C)c1C |  | 97% | inhibition [10]: Active
